Source: ChEMBL document CHEMBL4373647, “Design, synthesis, and antimicrobial evaluation of 1,4-dihydroindeno[1,2-c]pyrazole tethered carbohydrazide hybrids: exploring their in silico ADMET, ergosterol inhibition and ROS inducing potential” (Medchemcomm, 2019)
Activity calls are given as the source filed them.

What was measured:
Type in all cases: functional
Pichia kudriavzevii [1] = experiment: Ratio of MFC to MIC against Candida krusei MTCC 3020
Outline: (§1)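 MIC by agar well diffusion: Candida lawns on Mueller-Hinton agar, wells loaded with compound in 10% DMSO (125–0.97 µg/mL), 24 h at 37 °C, lowest concentration giving an inhibition zone. MFC: compound in Mueller-Hinton broth (125–0.97 µg/mL) with yeast, 24 h at 37 °C, 10 µL plated on agar, lowest killing concentration after 24 h. Ratio is MFC/MIC.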

Candida albicans [2] = experiment: Fungicidal activity against Candida albicans MTCC 7315 assessed as fungal killing incubated for 24 hrs; details: MTCC 7315, 24 h
Outline: (§2)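 Compound at 125–0.97 µg/mL in Mueller Hinton broth in microcentrifuge tubes, each Candida strain added, held 24 h at 37 °C. 10 µL of the treated suspension plated on Mueller Hinton agar and incubated a further 24 h at 37 °C. MFC is the lowest concentration that kills the strain. Duplicates, means reported.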

Nakaseomyces glabratus [3] = experiment: Fungicidal activity against Candida glabrata MTCC 3019 assessed as fungal killing incubated for 24 hrs; details: MTCC 3019, 24 h; outline: as §2
Escherichia coli [4] = experiment: Antibacterial activity against Escherichia coli MTCC 739 assessed as inhibition of bacterial growth incubated for 24 hrs by agar well diffusion method; details: MTCC 739, 24 h
Outline: (§3)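 Strains from MTCC; inoculum at 0.5 McFarland spread on Mueller-Hinton agar; 6 mm wells loaded with compound over 125–0.97 µg/mL; ciprofloxacin positive control (same range), DMSO negative control. Plates held 24 h at 37 °C; MIC taken as lowest concentration giving a clear inhibition zone. Triplicate runs, mean MIC reported.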

Candida albicans [5] = experiment: Antifungal activity against Candida albicans MTCC 3018 assessed as inhibition of fungal growth incubated for 24 hrs by agar well diffusion method; details: MTCC 3018, 24 h
Outline: (§4)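 Candida strains from MTCC, pre-cultured and spread on Mueller Hinton agar. Wells received compound dissolved in 10% DMSO, 125–0.97 µg/mL; miconazole standard over the same range, DMSO negative control. After 24 h at 37 °C, MIC was read as the lowest concentration giving an inhibition zone. Duplicate experiments, means given.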

Pichia sporocuriosa [6] = experiment: Fungicidal activity against Issatchenkia hanoiensis MTCC 4755 assessed as fungal killing incubated for 24 hrs; details: MTCC 4755, 24 h; outline: as §2
Bacillus subtilis [7] = experiment: Antibacterial activity against Bacillus subtilis MTCC 121 assessed as inhibition of bacterial growth incubated for 24 hrs by agar well diffusion method; details: MTCC 121, 24 h; outline: as §3
Nakaseomyces glabratus [8] = experiment: Ratio of MFC to MIC against Candida glabrata MTCC 3019; outline: as §1
Candida albicans [9] = experiment: Fungicidal activity against Candida albicans MTCC 227 assessed as fungal killing incubated for 24 hrs; details: MTCC 227, 24 h; outline: as §2
Pichia sporocuriosa [10] = experiment: Ratio of MFC to MIC against Issatchenkia hanoiensis MTCC 4755; outline: as §1
Candida albicans [11] = experiment: Fungicidal activity against Candida albicans MTCC 183 assessed as fungal killing incubated for 24 hrs; outline: as §2
Candida parapsilosis [12] = experiment: Antifungal activity against Candida parapsilosis MTCC 1744 assessed as inhibition of fungal growth incubated for 24 hrs by agar well diffusion method; details: Lodderomyces parapsilosis, MTCC 1744, 24 h; outline: as §4
Nakaseomyces glabratus [13] = experiment: Antifungal activity against Candida glabrata MTCC 3019 assessed as inhibition of fungal growth incubated for 24 hrs by agar well diffusion method; details: MTCC 3019, 24 h; outline: as §4
Candida albicans [14] = experiment: Ratio of MFC to MIC against Candida albicans MTCC 183
Pseudomonas aeruginosa [15] = experiment: Bactericidal activity against Pseudomonas aeruginosa MTCC 2453 assessed as bacterial killing incubated for 24 hrs; details: MTCC 2453, 24 h
Outline: (§5)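 Broth tube assay: compound at 0–125 µg/mL in Mueller Hinton broth, overnight culture added to 0.5 McFarland (1.5 × 10^8 cfu/mL), held 24 h at 37 °C. 10 µL from each tube plated on Mueller Hinton agar. MBC is the lowest concentration that kills the strain. Duplicates, means reported.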

Candida albicans [16] = experiment: Antifungal activity against Candida albicans MTCC 3017 assessed as inhibition of fungal growth incubated for 24 hrs by agar well diffusion method; details: MTCC 3017, 24 h; outline: as §4
Staphylococcus aureus [17] = experiment: Ratio of MBC to MIC against Staphylococcus aureus MLS-16 MTCC 2940
Candida albicans [18] = experiment: Antifungal activity against Candida albicans MTCC 4748 assessed as inhibition of fungal growth incubated for 24 hrs by agar well diffusion method; details: MTCC 4748, 24 h; outline: as §4
Micrococcus luteus [19] = experiment: Antibacterial activity against Micrococcus luteus MTCC 2470 assessed as inhibition of bacterial growth incubated for 24 hrs by agar well diffusion method; details: MTCC 2470, 24 h; outline: as §3
Micrococcus luteus [20] = experiment: Bactericidal activity against Micrococcus luteus MTCC 2470 assessed as bacterial killing incubated for 24 hrs; details: MTCC 2470, 24 h; outline: as §5
Candida albicans [21] = experiment: Fungicidal activity against Candida albicans MTCC 3018 assessed as fungal killing incubated for 24 hrs; details: MTCC 3018, 24 h; outline: as §2
Bacillus subtilis [22] = experiment: Ratio of MBC to MIC against Bacillus subtilis MTCC 121
Candida albicans [23] = experiment: Antifungal activity against Candida albicans MTCC 227 assessed as inhibition of fungal growth incubated for 24 hrs by agar well diffusion method; details: MTCC 227, 24 h; outline: as §4
Pseudomonas aeruginosa [24] = experiment: Antibacterial activity against Pseudomonas aeruginosa MTCC 2453 assessed as inhibition of bacterial growth incubated for 24 hrs by agar well diffusion method; details: MTCC 2453, 24 h; outline: as §3
Candida albicans [25] = experiment: Ratio of MFC to MIC against Candida albicans MTCC 3018; outline: as §1
Escherichia coli [26] = experiment: Ratio of MBC to MIC for Escherichia coli MTCC 739
Raoultella planticola = experiment: Antibacterial activity against Klebsiella planticola MTCC 530 assessed as inhibition of bacterial growth incubated for 24 hrs by agar well diffusion method; details: MTCC 530, 24 h; outline: as §3
Candida albicans [27] = experiment: Antifungal activity against Candida albicans MTCC 7315 assessed as inhibition of fungal growth incubated for 24 hrs by agar well diffusion method; details: MTCC 7315, 24 h; outline: as §4
Candida albicans [28] = experiment: Antifungal activity against Candida albicans MTCC 1637 assessed as inhibition of fungal growth incubated for 24 hrs by agar well diffusion method; details: MTCC 1637, 24 h; outline: as §4
Staphylococcus aureus [29] = experiment: Ratio of MBC to MIC against Staphylococcus aureus MTCC 96
Candida albicans [30] = experiment: Ratio of MFC to MIC against Candida albicans MTCC 4748; outline: as §1
Staphylococcus aureus [31] = experiment: Antibacterial activity against Staphylococcus aureus MTCC 96 assessed as inhibition of bacterial growth incubated for 24 hrs by agar well diffusion method; details: MTCC 96, 24 h; outline: as §3
Candida albicans [32] = experiment: Ratio of MFC to MIC against Candida albicans MTCC 7315; outline: as §1
Candida parapsilosis [33] = experiment: Ratio of MFC to MIC against Candida parapsilosis MTCC 1744; outline: as §1
Pichia kudriavzevii [34] = experiment: Fungicidal activity against Candida krusei MTCC 3020 assessed as fungal killing incubated for 24 hrs; details: MTCC 3020, 24 h; outline: as §2
Candida albicans [35] = experiment: Ratio of MFC to MIC against Candida albicans MTCC 1637
Pichia kudriavzevii [36] = experiment: Antifungal activity against Candida krusei MTCC 3020 assessed as inhibition of fungal growth incubated for 24 hrs by agar well diffusion method; details: MTCC 3020, 24 h; outline: as §4

O=C(N/N=C/c1ccc(O)cc1)c1n[nH]c2c1Cc1cc(F)ccc1-2
3.9 µg/mL: MIC (Escherichia coli [4]) | MIC (Staphylococcus aureus [31])
7.8 µg/mL: MIC (Bacillus subtilis [7]) | MIC (Candida albicans [16]) | MIC (Micrococcus luteus [19]) | MIC (Candida albicans [23]) | MIC (Pseudomonas aeruginosa [24]) | MIC (Raoultella planticola)
62.4 µg/mL: MFC (Pichia sporocuriosa [6])
15.6 µg/mL: MIC (Candida albicans [5]) | MFC (Candida albicans [9]) | MIC (Candida parapsilosis [12]) | MIC (Nakaseomyces glabratus [13]) | MBC (Pseudomonas aeruginosa [15]) | MIC (Candida albicans [18]) | MBC (Micrococcus luteus [20]) | MIC (Candida albicans [27]) | MIC (Candida albicans [28]) | MIC (Pichia kudriavzevii [36])
2: Ratio (Pichia kudriavzevii [1]) | Ratio (Nakaseomyces glabratus [8]) | Ratio (Pichia sporocuriosa [10]) | Ratio (Candida albicans [14]) | Ratio (Staphylococcus aureus [17]) | Ratio (Bacillus subtilis [22]) | Ratio (Candida albicans [25]) | Ratio (Escherichia coli [26]) | Ratio (Staphylococcus aureus [29]) | Ratio (Candida albicans [30]) | Ratio (Candida albicans [32]) | Ratio (Candida parapsilosis [33]) | Ratio (Candida albicans [35])
inactive: MFC (Candida albicans [11])
31.2 µg/mL: MFC (Candida albicans [2]) | MFC (Nakaseomyces glabratus [3]) | MFC (Candida albicans [21]) | MFC (Pichia kudriavzevii [34])

COc1ccc2c(c1)Cc1c(C(=O)N/N=C/c3c(F)cc(F)cc3F)n[nH]c1-2
7.8 µg/mL: MIC (Candida albicans [5]) | MIC (Bacillus subtilis [7]) | MIC (Micrococcus luteus [19]) | MIC (Candida albicans [23]) | MIC (Pseudomonas aeruginosa [24]) | MIC (Raoultella planticola)
31.2 µg/mL: MFC (Candida albicans [2]) | MFC (Nakaseomyces glabratus [3]) | MFC (Pichia sporocuriosa [6]) | MFC (Pichia kudriavzevii [34])
inactive: MFC (Candida albicans [11])
3.9 µg/mL: MIC (Escherichia coli [4]) | MIC (Candida albicans [16]) | MIC (Staphylococcus aureus [31])
2: Ratio (Pichia kudriavzevii [1]) | Ratio (Nakaseomyces glabratus [8]) | Ratio (Pichia sporocuriosa [10]) | Ratio (Candida albicans [14]) | Ratio (Staphylococcus aureus [17]) | Ratio (Bacillus subtilis [22]) | Ratio (Candida albicans [25]) | Ratio (Escherichia coli [26]) | Ratio (Staphylococcus aureus [29]) | Ratio (Candida albicans [30]) | Ratio (Candida albicans [32]) | Ratio (Candida parapsilosis [33]) | Ratio (Candida albicans [35])
15.6 µg/mL: MFC (Candida albicans [9]) | MIC (Candida parapsilosis [12]) | MIC (Nakaseomyces glabratus [13]) | MBC (Pseudomonas aeruginosa [15]) | MIC (Candida albicans [18]) | MBC (Micrococcus luteus [20]) | MFC (Candida albicans [21]) | MIC (Candida albicans [27]) | MIC (Candida albicans [28]) | MIC (Pichia kudriavzevii [36])

COc1cc(/C=N/NC(=O)c2n[nH]c3c2Cc2ccccc2-3)ccc1O
3.9 µg/mL: MIC (Bacillus subtilis [7]) | MIC (Nakaseomyces glabratus [13]) | MIC (Candida albicans [18]) | MIC (Raoultella planticola) | MIC (Staphylococcus aureus [31])
2: Ratio (Pichia kudriavzevii [1]) | Ratio (Nakaseomyces glabratus [8]) | Ratio (Pichia sporocuriosa [10]) | Ratio (Candida albicans [14]) | Ratio (Staphylococcus aureus [17]) | Ratio (Bacillus subtilis [22]) | Ratio (Candida albicans [25]) | Ratio (Escherichia coli [26]) | Ratio (Staphylococcus aureus [29]) | Ratio (Candida albicans [30]) | Ratio (Candida albicans [32]) | Ratio (Candida parapsilosis [33]) | Ratio (Candida albicans [35])
31.2 µg/mL: MFC (Pichia sporocuriosa [6]) | MFC (Candida albicans [21]) | MFC (Pichia kudriavzevii [34])
inactive: MFC (Candida albicans [11])
7.8 µg/mL: MFC (Nakaseomyces glabratus [3]) | MIC (Escherichia coli [4]) | MIC (Candida albicans [16]) | MIC (Micrococcus luteus [19]) | MIC (Candida albicans [23]) | MIC (Pseudomonas aeruginosa [24]) | MIC (Candida albicans [27])
15.6 µg/mL: MFC (Candida albicans [2]) | MIC (Candida albicans [5]) | MFC (Candida albicans [9]) | MIC (Candida parapsilosis [12]) | MBC (Pseudomonas aeruginosa [15]) | MBC (Micrococcus luteus [20]) | MIC (Candida albicans [28]) | MIC (Pichia kudriavzevii [36])

O=C(N/N=C/c1ccc(O)cc1)c1n[nH]c2c1Cc1ccccc1-2
3.9 µg/mL: MIC (Escherichia coli [4]) | MIC (Staphylococcus aureus [31])
2: Ratio (Pichia kudriavzevii [1]) | Ratio (Nakaseomyces glabratus [8]) | Ratio (Pichia sporocuriosa [10]) | Ratio (Candida albicans [14]) | Ratio (Staphylococcus aureus [17]) | Ratio (Bacillus subtilis [22]) | Ratio (Candida albicans [25]) | Ratio (Escherichia coli [26]) | Ratio (Staphylococcus aureus [29]) | Ratio (Candida albicans [30]) | Ratio (Candida albicans [32]) | Ratio (Candida parapsilosis [33]) | Ratio (Candida albicans [35])
7.8 µg/mL: MIC (Candida albicans [5]) | MIC (Bacillus subtilis [7]) | MIC (Candida albicans [16]) | MIC (Micrococcus luteus [19]) | MIC (Candida albicans [23]) | MIC (Pseudomonas aeruginosa [24]) | MIC (Raoultella planticola)
31.2 µg/mL: MFC (Candida albicans [2]) | MFC (Pichia kudriavzevii [34])
inactive: MFC (Candida albicans [11])
15.6 µg/mL: MFC (Candida albicans [9]) | MIC (Candida parapsilosis [12]) | MBC (Pseudomonas aeruginosa [15]) | MBC (Micrococcus luteus [20]) | MFC (Candida albicans [21]) | MIC (Candida albicans [27]) | MIC (Candida albicans [28]) | MIC (Pichia kudriavzevii [36])
> 62.5 µg/mL: MFC (Nakaseomyces glabratus [3])
62.4 µg/mL: MFC (Pichia sporocuriosa [6])
> 31.2 µg/mL: MIC (Nakaseomyces glabratus [13]) | MIC (Candida albicans [18])
